From ChEMBL document CHEMBL1125907, “Folate analogues. 34. Synthesis and antitumor activity of non-polyglutamylatable inhibitors of dihydrofolate reductase” (J Med Chem, 1991)

Assays:
CCRF-CEM [1] = assay: (§1) Relative activity when compared to the activity of aminopterin in CCRF-CEM Human leukemia cell at a concentration of 50 uM; assay type: functional
How it was run: (§2)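 Used purified folylpolyglutamate synthetase (FPGS) isolated from CCRF-CEM human leukemia cells. Each compound was tested as an alternative substrate. Activity was read as [3H]glutamate incorporation and expressed relative to aminopterin as reference substrate at 50 μM. Test compounds were examined at concentrations up to 200 μM.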

Dihydrofolate reductase = target: T1, Dihydrofolate reductase (Homo sapiens, UniProt P00374); assay: Compound was tested for its inhibitory activity on Recombinant Human Dihydrofolate Reductase.
T1 sequence (P00374 whole entry): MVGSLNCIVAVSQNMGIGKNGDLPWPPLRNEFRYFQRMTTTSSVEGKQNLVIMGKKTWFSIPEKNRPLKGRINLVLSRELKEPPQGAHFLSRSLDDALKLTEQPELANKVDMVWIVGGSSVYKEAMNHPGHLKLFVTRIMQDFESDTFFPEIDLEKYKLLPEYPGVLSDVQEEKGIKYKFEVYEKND

CCRF-CEM [2] = assay: Relative activity when compared to the activity of aminopterin in CCRF-CEM Human leukemia cell at a concentration of 200 uM; assay type: functional; how it was run: as §2
[3] = target: T2, Folylpolyglutamate synthase, mitochondrial (Homo sapiens, UniProt Q05932); assay: Compound was evaluated for the inhibition of Folyl-polyglutamate synthase in CCRF-CEM Human leukemia cell.
T2 sequence (Q05932 whole entry): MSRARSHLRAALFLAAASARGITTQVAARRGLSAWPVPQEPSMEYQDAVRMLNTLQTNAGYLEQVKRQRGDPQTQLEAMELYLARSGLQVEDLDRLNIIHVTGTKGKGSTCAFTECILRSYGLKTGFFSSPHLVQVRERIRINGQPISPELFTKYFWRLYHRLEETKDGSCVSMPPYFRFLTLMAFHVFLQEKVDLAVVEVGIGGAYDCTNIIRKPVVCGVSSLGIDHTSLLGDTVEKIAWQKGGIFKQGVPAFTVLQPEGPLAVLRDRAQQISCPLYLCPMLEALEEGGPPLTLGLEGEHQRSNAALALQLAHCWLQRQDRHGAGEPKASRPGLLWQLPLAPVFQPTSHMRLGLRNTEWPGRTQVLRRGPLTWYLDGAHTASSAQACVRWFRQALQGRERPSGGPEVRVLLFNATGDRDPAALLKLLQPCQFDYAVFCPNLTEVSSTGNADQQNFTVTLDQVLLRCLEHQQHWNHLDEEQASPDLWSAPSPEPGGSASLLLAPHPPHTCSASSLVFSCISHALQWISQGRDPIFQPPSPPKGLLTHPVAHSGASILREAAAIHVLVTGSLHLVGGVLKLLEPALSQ
How it was run: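 Purified folylpolyglutamate synthetase from CCRF-CEM human leukemia cells, with 50 µM aminopterin as substrate. Increasing amounts of test compound were added to the assay mixture. Activity was read as [3H]glutamate incorporation, and inhibition was expressed as IC50.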

H35R0.3 [4] = assay: Compound was tested for its inhibitory activity in tumor cell growth in H35 hepatoma cells; assay type: functional, cell-based; details: Rattus norvegicus
H35R0.3 [5] = assay: Compound was tested for its inhibitory activity in tumor cell growth in H35R cells; assay type: functional, cell-based; details: Rattus norvegicus
H35R0.3 [6] = assay: Compound was tested for growth inhibition of H35 Hepatoma cells.; assay type: functional, cell-based; details: Rattus norvegicus
How it was run: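 H35 hepatoma cells grown 24 h, then exposed to compound for a 6-h pulse (24–30 h); growth read as cell counts after 72 h in culture medium.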

H35R0.3 [7] = assay: Compound was tested for inhibition of folinic acid transport in H35 Hepatoma cells.; assay type: functional, cell-based; details: Rattus norvegicus
Manca = assay: Compound was tested for its inhibitory activity manca tumor cell growth; assay type: functional, cell-based; details: Homo sapiens
CCRF-CEM [8] = assay: Compound was tested for its inhibitory activity in tumor cell growth in CCRF-CEM in human.; assay type: functional, cell-based
H35R0.3 [9] = assay: Compound was tested for inhibition of folinic acid transport in H35 Hepatoma cells; No Inhibition at 50 uM; assay type: functional, cell-based, Rattus norvegicus
CCRF-CEM [10] = assay: as §1; assay type: functional; remark: listed apart in the source
How it was run: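 Purified folylpolyglutamate synthetase from CCRF-CEM human leukemia cells; substrate activity measured as [3H]glutamate incorporation with compound up to 200 μM, expressed relative to aminopterin at 50 μM.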

SMILES	Relative activity (CCRF-CEM [1])	IC50 (Dihydrofolate reductase)	Relative activity (CCRF-CEM [2])	IC50 [3]	IC50 (H35R0.3 [4])	IC50 (H35R0.3 [5])	IC50 (H35R0.3 [6])	IC50 (H35R0.3 [7])	IC50 (Manca)	IC50 (CCRF-CEM [8])	IC50 (H35R0.3 [9])	Relative activity (CCRF-CEM [10])
Nc1nc(N)c2nc(CCc3ccc(C(=O)N[C@@H](CCC(=O)O)C(=O)O)cc3)cnc2n1	60	4.1 nM										
C=C(CC(NC(=O)c1ccc(CCc2cnc3nc(N)nc(N)c3n2)cc1)C(=O)O)C(=O)O (stereo not drawn)		8.8 nM	<2	> 200000 nM	39 nM	18400 nM	> 20000 nM	5500 nM	9.9 nM	13 nM		
CN(Cc1cnc2nc(N)nc(N)c2n1)c1ccc(C(=O)NC(C(=O)O)C(O)CC(=O)O)cc1 (stereo not drawn)	<3	5.3 nM		> 200000 nM	85 nM	5600 nM			48 nM		No inhibition	
C=C(CC(NC(=O)c1ccc(C(CC)Cc2cnc3nc(N)nc(N)c3n2)cc1)C(=O)O)C(=O)O (stereo not drawn)		5.8 nM	<1	118000 nM	6.3 nM	14000 nM	14000 nM	1500 nM	3.8 nM	7.4 nM		
C=C(CC(NC(=O)c1ccc(N(C)Cc2cnc3nc(N)nc(N)c3n2)cc1)C(=O)O)C(=O)O (stereo not drawn)		6.4 nM	<1	> 200000 nM	16 nM	21000 nM	3900 nM	7000 nM	26 nM	30 nM		
Nc1nc(N)c2nc(CCc3ccc(C(=O)NC(C(=O)O)C(O)CC(=O)O)cc3)cnc2n1 (stereo not drawn)	<3	5.9 nM		> 50000 nM					29 nM			
Nc1nc(N)c2nc(CNc3ccc(C(=O)N[C@@H](CCC(=O)O)C(=O)O)cc3)cnc2n1 [AMINOPTERIN]												100
CN(Cc1cnc2nc(N)nc(N)c2n1)c1ccc(C(=O)N[C@@H](CCC(=O)O)C(=O)O)cc1 [METHOTREXATE]							85 nM	18000 nM				
